ChEMBL document CHEMBL3407391, “Ether analogues of DPA-714 with subnanomolar affinity for the translocator protein (TSPO)” (Eur J Med Chem, 2015)

Experiments:
[1] = biological target: T1, Translocator protein (Rattus norvegicus, UniProt P16257); experiment: Inhibition of rat TSPO
[2] = biological target: Translocator protein (Homo sapiens, UniProt P30536); experiment: Inhibition of human TSPO
[3] = test system: C6; experiment: Induction of pregnenolone production in rat C6 cells at 40 uM after 2 hrs by ELISA based steroidogenesis assay relative to control; format: functional
Procedure, shortened: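 C6 glioma cells grown in DMEM with 10% FBS at 37 °C, 5% CO2, then seeded at 1×10^4 cells/well and washed three times with simple salts medium (HEPES/NaOH pH 7.4, 0.1% BSA). Cells were exposed to compound at 40 μM in salts medium with trilostane (25 μM) and SU 10603 (10 μM) for 2 h at 37 °C, DMSO ≤0.5%. Secreted pregnenolone was measured by ELISA; 6–9 replicates.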

[4] = biological target: T1, Translocator protein; set-up: species or system Wistar, Kidney

T1 sequence (P16257 whole entry, looked up): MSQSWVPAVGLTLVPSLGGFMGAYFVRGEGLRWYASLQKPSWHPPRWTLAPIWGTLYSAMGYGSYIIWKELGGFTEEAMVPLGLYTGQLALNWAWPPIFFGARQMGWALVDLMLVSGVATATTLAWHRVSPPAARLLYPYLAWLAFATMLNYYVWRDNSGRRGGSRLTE
Translocator protein (Homo sapiens, UniProt P30536), sequence (P30536 whole entry): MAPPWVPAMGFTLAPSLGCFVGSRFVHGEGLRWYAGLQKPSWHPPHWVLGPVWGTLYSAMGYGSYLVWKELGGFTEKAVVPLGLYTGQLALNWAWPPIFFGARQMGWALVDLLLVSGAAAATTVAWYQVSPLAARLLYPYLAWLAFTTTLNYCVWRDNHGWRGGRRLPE

Row | Ki [4] | SMILES | Activity [3] | also measured
1 |  | COc1ccccc1CN(C(C)=O)c1cnccc1Oc1ccccc1 |  | Ki [1]: 0.7 nM; Ki [2]: 2.5 nM
2 |  | CCN(CC)C(=O)Cc1c(-c2ccc(OC(C)C)cc2)nn2c(C)cc(C)nc12 | 165% | 
3 |  | CCN(CC)C(=O)Cc1c(-c2ccc(OCC(C)C)cc2)nn2c(C)cc(C)nc12 | 206.5% | 
4 | 0.86 nM | CCN(CC)C(=O)Cc1c(-c2ccc(OC3CCC3)cc2)nn2c(C)cc(C)nc12 | 184.3% | 
5 | 1.5 nM | CCN(CC)C(=O)Cc1c(-c2ccc(OC3CCCC3)cc2)nn2c(C)cc(C)nc12 | 273.4% | 
6 |  | CCN(CC)C(=O)Cc1c(-c2ccc(OCC3CC3)cc2)nn2c(C)cc(C)nc12 | 226.3% | 
7 |  | CCN(CC)C(=O)Cc1c(-c2ccc(OCC3CCC3)cc2)nn2c(C)cc(C)nc12 | 298.4% | 
8 |  | CCN(CC)C(=O)Cc1c(-c2ccc(OCC3CCCC3)cc2)nn2c(C)cc(C)nc12 | 173.9% | 
9 |  | CCN(CC)C(=O)Cc1c(-c2ccc(OCC3CCCCC3)cc2)nn2c(C)cc(C)nc12 | 134.2% | 
10 |  | CCN(CC)C(=O)Cc1c(-c2ccc(OCc3ccccc3)cc2)nn2c(C)cc(C)nc12 | 262.4% | 
11 |  | CCN(CC)C(=O)Cc1c(-c2ccc(OCc3ccccc3F)cc2)nn2c(C)cc(C)nc12 | 161.5% | 
12 | 0.47 nM | CCN(CC)C(=O)Cc1c(-c2ccc(OCc3cccc(F)c3)cc2)nn2c(C)cc(C)nc12 | 281.2% | 
13 |  | CCN(CC)C(=O)Cc1c(-c2ccc(OCc3ccc(F)cc3)cc2)nn2c(C)cc(C)nc12 | 311.7% | 
14 | 1.4 nM | CCN(CC)C(=O)Cc1c(-c2ccc(OCc3ccccc3C(F)(F)F)cc2)nn2c(C)cc(C)nc12 | 331.7% | 
15 | 0.67 nM | CCN(CC)C(=O)Cc1c(-c2ccc(OCc3cccc(C(F)(F)F)c3)cc2)nn2c(C)cc(C)nc12 | 230% | 
16 | 1.6 nM | CCN(CC)C(=O)Cc1c(-c2ccc(OCc3ccc(C(F)(F)F)cc3)cc2)nn2c(C)cc(C)nc12 | 189.9% | 
17 |  | CCN(CC)C(=O)Cc1c(-c2ccc(OCCc3ccccc3)cc2)nn2c(C)cc(C)nc12 | 254% | 
18 |  | COc1ccc(OC)c(CN(C(C)=O)c2cc(F)ccc2Oc2ccccc2)c1 |  | Ki [2]: 0.2 nM
19 |  | CCC(C)N(C)C(=O)c1cc2ccccc2c(-c2ccccc2Cl)n1 (stereo unspecified) [PK-11195] | 166.5% | 
